# Tests used:
# [1] = biological target: T1, Mitogen-activated protein kinase kinase kinase 13 (Homo sapiens) (UniProt O43283); assay: Inhibition of LZK at 1 uM
# T1 sequence (whole entry): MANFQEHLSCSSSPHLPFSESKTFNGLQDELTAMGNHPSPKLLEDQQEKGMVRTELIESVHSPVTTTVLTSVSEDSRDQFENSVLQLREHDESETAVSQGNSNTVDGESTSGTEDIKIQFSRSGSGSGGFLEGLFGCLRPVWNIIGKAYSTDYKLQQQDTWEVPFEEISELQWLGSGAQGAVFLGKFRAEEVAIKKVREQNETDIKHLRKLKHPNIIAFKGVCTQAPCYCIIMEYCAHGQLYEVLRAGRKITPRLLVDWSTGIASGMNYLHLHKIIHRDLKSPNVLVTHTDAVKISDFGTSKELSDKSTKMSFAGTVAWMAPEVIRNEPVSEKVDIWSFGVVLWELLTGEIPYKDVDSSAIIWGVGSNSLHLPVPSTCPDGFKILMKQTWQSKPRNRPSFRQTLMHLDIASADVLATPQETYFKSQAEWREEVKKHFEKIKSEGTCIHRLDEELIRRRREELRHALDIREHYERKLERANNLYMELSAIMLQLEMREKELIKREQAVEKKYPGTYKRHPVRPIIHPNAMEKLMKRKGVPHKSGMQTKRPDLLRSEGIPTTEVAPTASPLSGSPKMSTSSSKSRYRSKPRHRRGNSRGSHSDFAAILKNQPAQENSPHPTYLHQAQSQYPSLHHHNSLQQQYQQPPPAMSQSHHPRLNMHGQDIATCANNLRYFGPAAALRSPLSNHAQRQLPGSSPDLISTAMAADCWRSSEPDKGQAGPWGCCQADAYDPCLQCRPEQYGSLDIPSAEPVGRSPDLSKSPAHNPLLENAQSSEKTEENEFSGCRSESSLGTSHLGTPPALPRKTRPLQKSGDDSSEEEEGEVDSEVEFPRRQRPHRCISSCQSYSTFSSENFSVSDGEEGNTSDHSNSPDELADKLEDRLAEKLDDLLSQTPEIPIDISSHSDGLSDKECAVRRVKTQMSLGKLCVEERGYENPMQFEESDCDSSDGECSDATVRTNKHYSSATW
# [2] = biological target: Serine/threonine-protein kinase MRCK gamma (Homo sapiens) (UniProt Q6DT37); assay: Inhibition of DMPK2 at 1 uM
# In short: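 Single-concentration screen using Ambit Bioscience KINOMEscan technology across a panel of 250–400 kinases. Per-kinase inhibition from this screen was summarized as S(90), the fraction of kinases inhibited by more than 90%.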
# [3] = biological target: BMP-2-inducible protein kinase (Homo sapiens) (UniProt Q9NSY1); assay: Inhibition of BIKE at 1 uM
# In short: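 Ambit KINOMEscan screen at a single concentration across a 250–400 kinase panel, recorded as percent inhibition. Selectivity was expressed as S(90), the fraction of kinases inhibited >90%.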
# [4] = biological target: T2, Mitogen-activated protein kinase kinase kinase 19 (Homo sapiens) (UniProt Q56UN5); assay: Inhibition of YSK4 at 1 uM
# T2 sequence (whole entry): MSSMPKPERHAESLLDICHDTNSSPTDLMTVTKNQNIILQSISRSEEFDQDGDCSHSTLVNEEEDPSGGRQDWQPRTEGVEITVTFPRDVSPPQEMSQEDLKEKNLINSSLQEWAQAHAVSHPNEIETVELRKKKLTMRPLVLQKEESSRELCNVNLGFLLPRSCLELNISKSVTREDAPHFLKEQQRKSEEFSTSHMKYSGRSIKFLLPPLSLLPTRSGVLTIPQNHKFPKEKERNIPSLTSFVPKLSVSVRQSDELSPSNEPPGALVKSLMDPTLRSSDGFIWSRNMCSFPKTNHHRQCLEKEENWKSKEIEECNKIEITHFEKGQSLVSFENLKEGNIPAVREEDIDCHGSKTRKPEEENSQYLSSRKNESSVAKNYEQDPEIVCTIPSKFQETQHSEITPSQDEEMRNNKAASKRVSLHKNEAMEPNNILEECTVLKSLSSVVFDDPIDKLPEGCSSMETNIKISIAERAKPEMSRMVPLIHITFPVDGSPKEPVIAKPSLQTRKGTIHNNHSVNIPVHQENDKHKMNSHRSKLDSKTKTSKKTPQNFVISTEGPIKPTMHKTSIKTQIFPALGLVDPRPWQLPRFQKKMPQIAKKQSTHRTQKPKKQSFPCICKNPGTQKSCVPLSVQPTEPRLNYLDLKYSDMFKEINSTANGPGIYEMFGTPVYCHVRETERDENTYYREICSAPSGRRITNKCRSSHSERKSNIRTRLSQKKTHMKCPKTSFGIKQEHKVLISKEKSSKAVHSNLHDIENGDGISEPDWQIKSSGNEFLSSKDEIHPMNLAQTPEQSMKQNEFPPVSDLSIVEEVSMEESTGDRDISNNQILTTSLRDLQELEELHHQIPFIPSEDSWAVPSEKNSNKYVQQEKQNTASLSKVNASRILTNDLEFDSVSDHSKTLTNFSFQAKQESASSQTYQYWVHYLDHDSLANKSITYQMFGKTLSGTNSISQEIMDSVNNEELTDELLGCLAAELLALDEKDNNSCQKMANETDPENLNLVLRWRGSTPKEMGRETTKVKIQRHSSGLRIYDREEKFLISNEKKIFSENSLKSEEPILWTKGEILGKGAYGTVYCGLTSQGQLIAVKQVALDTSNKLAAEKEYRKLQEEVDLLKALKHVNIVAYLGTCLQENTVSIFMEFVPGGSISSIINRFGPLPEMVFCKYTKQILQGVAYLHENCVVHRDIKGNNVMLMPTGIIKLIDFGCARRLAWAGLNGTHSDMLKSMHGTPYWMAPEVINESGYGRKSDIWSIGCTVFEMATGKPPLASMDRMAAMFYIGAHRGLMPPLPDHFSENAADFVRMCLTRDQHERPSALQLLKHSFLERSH
# [5] = biological target: T3, cAMP-dependent protein kinase catalytic subunit PRKX (Homo sapiens) (UniProt P51817); assay: Inhibition of PRKX at 1 uM
# T3 sequence (whole entry): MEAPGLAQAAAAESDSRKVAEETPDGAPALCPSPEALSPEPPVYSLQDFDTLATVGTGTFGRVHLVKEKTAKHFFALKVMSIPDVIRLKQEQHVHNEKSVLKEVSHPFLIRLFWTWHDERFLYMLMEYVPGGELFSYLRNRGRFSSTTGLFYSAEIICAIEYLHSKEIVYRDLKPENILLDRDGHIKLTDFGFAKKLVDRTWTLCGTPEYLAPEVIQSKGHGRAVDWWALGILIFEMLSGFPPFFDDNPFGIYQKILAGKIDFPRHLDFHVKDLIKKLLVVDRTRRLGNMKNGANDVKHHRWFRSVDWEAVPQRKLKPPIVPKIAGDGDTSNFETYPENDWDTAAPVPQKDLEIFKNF
# Serine/threonine-protein kinase MRCK gamma (Homo sapiens), sequence (Q6DT37 whole entry): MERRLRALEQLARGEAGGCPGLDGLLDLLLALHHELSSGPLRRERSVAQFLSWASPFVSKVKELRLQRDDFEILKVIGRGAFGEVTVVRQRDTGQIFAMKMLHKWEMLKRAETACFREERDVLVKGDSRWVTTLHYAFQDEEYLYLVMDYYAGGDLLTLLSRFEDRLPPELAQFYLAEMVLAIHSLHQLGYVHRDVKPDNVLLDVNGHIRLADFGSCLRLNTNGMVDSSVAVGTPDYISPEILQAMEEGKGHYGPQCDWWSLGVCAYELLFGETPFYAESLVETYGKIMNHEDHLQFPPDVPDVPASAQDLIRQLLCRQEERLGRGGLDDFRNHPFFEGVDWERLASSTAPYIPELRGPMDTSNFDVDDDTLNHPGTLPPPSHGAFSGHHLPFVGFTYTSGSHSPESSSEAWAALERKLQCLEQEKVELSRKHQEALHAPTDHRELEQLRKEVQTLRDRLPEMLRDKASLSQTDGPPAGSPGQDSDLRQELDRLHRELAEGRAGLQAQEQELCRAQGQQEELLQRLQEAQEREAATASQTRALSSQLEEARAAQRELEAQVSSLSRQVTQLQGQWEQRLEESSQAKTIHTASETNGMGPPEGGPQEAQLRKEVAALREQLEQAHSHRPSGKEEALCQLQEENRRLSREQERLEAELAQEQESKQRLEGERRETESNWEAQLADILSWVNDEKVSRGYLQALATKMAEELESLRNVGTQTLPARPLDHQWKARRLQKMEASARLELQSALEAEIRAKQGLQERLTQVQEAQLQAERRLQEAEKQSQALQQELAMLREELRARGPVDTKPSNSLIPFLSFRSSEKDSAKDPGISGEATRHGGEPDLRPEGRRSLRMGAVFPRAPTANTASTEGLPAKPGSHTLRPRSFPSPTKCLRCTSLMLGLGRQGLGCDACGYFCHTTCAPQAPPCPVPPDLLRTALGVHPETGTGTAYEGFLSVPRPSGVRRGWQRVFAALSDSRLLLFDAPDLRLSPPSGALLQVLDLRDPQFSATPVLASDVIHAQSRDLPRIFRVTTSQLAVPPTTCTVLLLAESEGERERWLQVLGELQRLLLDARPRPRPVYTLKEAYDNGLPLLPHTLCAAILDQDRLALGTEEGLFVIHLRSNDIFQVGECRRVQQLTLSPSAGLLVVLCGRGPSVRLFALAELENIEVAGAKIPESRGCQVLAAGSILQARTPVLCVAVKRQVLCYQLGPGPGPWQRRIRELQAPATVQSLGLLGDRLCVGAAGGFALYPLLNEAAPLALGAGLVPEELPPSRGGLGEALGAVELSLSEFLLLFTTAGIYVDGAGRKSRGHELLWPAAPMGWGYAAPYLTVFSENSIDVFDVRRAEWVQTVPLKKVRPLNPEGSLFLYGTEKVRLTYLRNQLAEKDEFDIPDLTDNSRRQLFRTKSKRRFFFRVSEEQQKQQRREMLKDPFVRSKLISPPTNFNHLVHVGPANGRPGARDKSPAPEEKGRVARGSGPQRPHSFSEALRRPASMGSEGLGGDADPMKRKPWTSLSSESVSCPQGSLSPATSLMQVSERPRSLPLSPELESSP
# BMP-2-inducible protein kinase (Homo sapiens), sequence (Q9NSY1 whole entry, looked up): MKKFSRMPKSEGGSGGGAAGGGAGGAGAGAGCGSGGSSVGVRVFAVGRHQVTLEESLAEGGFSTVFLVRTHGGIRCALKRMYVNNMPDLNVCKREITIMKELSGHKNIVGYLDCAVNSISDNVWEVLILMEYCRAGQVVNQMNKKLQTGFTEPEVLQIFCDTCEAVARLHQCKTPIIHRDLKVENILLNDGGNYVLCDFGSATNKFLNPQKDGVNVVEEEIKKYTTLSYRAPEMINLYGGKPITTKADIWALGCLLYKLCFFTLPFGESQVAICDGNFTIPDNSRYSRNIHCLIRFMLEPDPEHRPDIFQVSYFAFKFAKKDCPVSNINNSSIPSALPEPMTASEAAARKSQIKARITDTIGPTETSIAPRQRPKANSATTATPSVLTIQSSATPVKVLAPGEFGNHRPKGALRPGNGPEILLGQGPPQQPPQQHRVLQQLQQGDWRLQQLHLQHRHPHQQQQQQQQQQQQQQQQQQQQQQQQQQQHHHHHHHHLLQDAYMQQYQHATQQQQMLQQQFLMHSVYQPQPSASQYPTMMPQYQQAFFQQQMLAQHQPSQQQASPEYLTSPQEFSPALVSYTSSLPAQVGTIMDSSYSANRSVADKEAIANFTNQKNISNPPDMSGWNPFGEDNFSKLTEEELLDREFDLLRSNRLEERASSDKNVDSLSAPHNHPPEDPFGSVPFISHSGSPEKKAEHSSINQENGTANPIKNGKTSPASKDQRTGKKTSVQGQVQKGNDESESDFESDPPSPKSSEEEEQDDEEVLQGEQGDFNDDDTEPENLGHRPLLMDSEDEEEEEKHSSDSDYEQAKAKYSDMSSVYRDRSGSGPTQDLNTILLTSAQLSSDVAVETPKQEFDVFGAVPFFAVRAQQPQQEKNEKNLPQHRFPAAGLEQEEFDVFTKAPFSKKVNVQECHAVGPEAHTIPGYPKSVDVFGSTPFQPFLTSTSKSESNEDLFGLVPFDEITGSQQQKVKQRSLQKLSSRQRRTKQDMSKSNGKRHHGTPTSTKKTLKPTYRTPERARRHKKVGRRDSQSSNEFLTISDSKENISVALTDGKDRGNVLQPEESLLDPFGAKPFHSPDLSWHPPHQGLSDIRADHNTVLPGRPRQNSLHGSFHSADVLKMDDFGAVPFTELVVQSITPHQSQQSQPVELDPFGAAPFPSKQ
inhibition [1] [%],inhibition [2] [%],inhibition [3] [%],inhibition [4] [%],inhibition [5] [%],Structure (SMILES)
< 50,< 50,< 50,< 50,< 50,CN1CCN(c2ccc(-c3cnc4c(c3)N(Cc3cc(Cl)ccc3C(F)(F)F)CCN4)cn2)CC1
–,< 50,< 50,–,< 50,O=C(O)c1ccc(-c2cnc3c(c2)N(Cc2cc(Cl)ccc2C(F)(F)F)CCN3)cc1
< 50,< 50,< 50,< 50,< 50,CN1CCN(c2ccc(-c3cnc4c(c3)N(Cc3c(F)ccc(F)c3Cl)CCN4)cn2)CC1
–,< 50,< 50,–,< 50,O=C(c1ccc(-c2cnc3c(c2)N(Cc2cc(Cl)ccc2C(F)(F)F)CCN3)cc1)N1CCCCC1
< 50,< 50,< 50,< 50,< 50,CN1CCN(c2ccc(-c3cnc4c(c3)N(Cc3cc(Cl)ccc3Cl)CCN4)cn2)CC1

# The remaining lines, values behind:
Structure (SMILES),inhibition [1] [%],inhibition [2] [%],inhibition [3] [%],inhibition [4] [%],inhibition [5] [%]
O=C(c1ccc(-c2cnc3c(c2)N(Cc2cc(Cl)ccc2C(F)(F)F)CCN3)cc1)N1CCC(N2CCCC2)CC1,–,< 50,84,–,< 50
COC1CCN(C(=O)c2ccc(-c3cnc4c(c3)N(Cc3cc(Cl)ccc3C(F)(F)F)CCN4)cc2)CC1,–,< 50,< 50,–,< 50
FC(F)(F)c1ccc(Cl)cc1CN1CCNc2ncc(-c3ccnc(N4CCNCC4)c3)cc21,< 50,< 50,< 50,< 50,< 50
CC(=O)N1CCN(c2cc(-c3cnc4c(c3)N(Cc3cc(Cl)ccc3C(F)(F)F)CCN4)ccn2)CC1,< 50,< 50,< 50,< 50,< 50
CN1CCN(c2ccc(-c3cnc4c(c3)N(Cc3cc(F)ccc3F)CCN4)cn2)CC1,< 50,< 50,< 50,< 50,< 50

# Source: ChEMBL document CHEMBL1165965, “Synthesis and structure-activity relationships of 1,2,3,4-tetrahydropyrido[2,3-b]pyrazines as potent and selective inhibitors of the anaplastic lymphoma kinase” (Bioorg Med Chem, 2010)
